Compound activity: PubChem, several laboratories
Lipid droplet: hepatic lipid droplet formation modulation | AML12 mouse hepatocytes, oleate lipid droplets, BODIPY imaging | inhibition, % at 6.5 µM | actives 0.4% (n = 240,000);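 active = lipid droplet intensity inhibited by at least 50%, with more than 500 cells counted; inconclusive = wells with under 300 cells, treated as cytotoxic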
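Material: mouse AML12 hepatocyte cell line, fixed after treatment; Timing: compound with oleate, overnight; Technique: high-content imaging of BODIPY-stained droplets and DAPI nuclei; Probe or stimulus: oleate, 100 µM final; Dosing: compound at 6.5 µM only.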
PHOSPHO1 block: blocks human PHOSPHO1 phosphatase activity; Q8TCT1; recombinant PHOSPHO1, absorbance phosphatase assay; inhibition, % at 13.3 µM; actives 1.1% (n = 290,000); in the data active = inhibition above about 60%
CHT PAM: allosteric activators of human choline transporter CHT. CHT-expressing cells, membrane potential dye, choline EC20; stronger effect = higher value; LV-AA mutant CHT in HEK293 cells. B-score at 10 µM. actives 0.49% (n = 310,000);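 active = initial fluorescence not abnormally high and integrated response B-score, plate-corrected, over 3 SD above library mean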
Target sequence (Q9GZV3 whole entry, looked up): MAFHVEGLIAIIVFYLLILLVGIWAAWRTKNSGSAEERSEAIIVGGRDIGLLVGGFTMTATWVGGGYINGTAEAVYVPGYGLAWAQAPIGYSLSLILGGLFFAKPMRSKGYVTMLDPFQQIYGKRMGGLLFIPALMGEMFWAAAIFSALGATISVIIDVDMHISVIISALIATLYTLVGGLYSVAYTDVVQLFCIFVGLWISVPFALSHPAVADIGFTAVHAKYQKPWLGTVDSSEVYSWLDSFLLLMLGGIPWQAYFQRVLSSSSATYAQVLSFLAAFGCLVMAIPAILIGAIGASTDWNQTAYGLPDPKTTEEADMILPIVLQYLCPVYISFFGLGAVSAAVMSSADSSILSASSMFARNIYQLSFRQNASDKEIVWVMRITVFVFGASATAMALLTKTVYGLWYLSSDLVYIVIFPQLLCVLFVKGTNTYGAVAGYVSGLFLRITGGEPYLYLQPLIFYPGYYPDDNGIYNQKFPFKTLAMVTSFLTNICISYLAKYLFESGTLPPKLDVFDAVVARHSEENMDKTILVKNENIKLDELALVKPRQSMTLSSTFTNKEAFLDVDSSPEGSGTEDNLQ
HSF1 activator: increases HSF-1 driven luciferase reporter signal; NIH3T3-HGL HSF-1 luciferase reporter, MG132, 8 h; 100% = twice DMSO control signal; actives 1.7% (n = 300,000); activation, % at 9 µM; AID 504408;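 active = mean replicate activation of at least 50% with a set share of replicates each reaching 50%; inconclusive = only one of those two conditions met; inactive = mean below 50% and too few replicates reaching it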
CHT inh: inhibitors of human choline transporter CHT; Q9GZV3; CHT-expressing cells, membrane potential dye, choline response; stronger effect = lower value; B-score at 10 µM; actives 0.86% (n = 310,000);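 active = B-score over 3 SD under the library average, and starting fluorescence ratio not unusually high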;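 also: choline stimulus applied at its EC90 after an EC20 pre-addition; B-score computed on integrated fluorescence ratio after choline addition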
HSF1 inh: HSF1 inhibition. NIH3T3-HGL HSE-luciferase, MG132-induced, luminescence 8 h; stronger effect = lower value. activity change, negative = inhibition, % at 7.5 µM (by protocol). actives 0.77% (n = 300,000). AID 2098;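 active = more than half of replicate wells show activity change below -50%, luminescence cut by over half; inconclusive = some wells, but at most half, below -50%; inactive = no replicate well below -50%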;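 also: luciferase reports HSF-1 transcriptional activity via heat shock element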
A number is an active result. This is a sample that favours compounds with a hit; in the whole collection about 4.9% have one here.

`CC1(C)CC(NC(=O)COc2ccccc2Cl)CC(C)(C)N1` gave Lipid droplet inactive, PHOSPHO1 block inactive, CHT PAM inactive, HSF1 activator inactive, CHT inh inactive and HSF1 inh -65.
Screening COc1ccccc1CNC(=O)c1cccc(C)c1[N+](=O)[O-] returned Lipid droplet inactive, PHOSPHO1 block inactive, CHT PAM inactive, HSF1 activator inactive, CHT inh inactive and HSF1 inh inactive.
Screening OCCN(Cc1ccccc1)Cc1cccc(Cl)c1Cl returned PHOSPHO1 block inactive, CHT PAM inactive, HSF1 activator inactive, CHT inh inactive and HSF1 inh -80.
`CC(C)NC1=C(Cl)C(=O)c2ccccc2C1=O` gave Lipid droplet inactive, PHOSPHO1 block inactive, CHT PAM inactive, HSF1 activator 70.4, CHT inh inactive and HSF1 inh inactive.
`CCNc1nc(SC(C)C(=O)Nc2ccccc2)nc(N2CCOCC2)n1` (configuration not stated) gave Lipid droplet inactive, PHOSPHO1 block inactive, CHT PAM inactive, HSF1 activator inactive, CHT inh inactive and HSF1 inh inactive.
CN(C)S(=O)(=O)c1cccc(NC(=O)COC(=O)/C=C/c2ccc([N+](=O)[O-])cc2)c1 was read as Lipid droplet inactive, PHOSPHO1 block inactive, CHT PAM inactive, HSF1 activator 63, CHT inh inactive and HSF1 inh inactive.
`CC1(C)CC(=O)C=C(Nc2ccc(Br)cc2F)C1` gave Lipid droplet inactive, PHOSPHO1 block inactive, CHT PAM inactive, HSF1 activator inactive, CHT inh inactive and HSF1 inh -64.
Screening Cc1nnc(N/N=C/c2ccc(Br)cc2)n1N returned Lipid droplet inactive, PHOSPHO1 block inactive, CHT PAM inactive, HSF1 activator 52, CHT inh inactive and HSF1 inh inactive.
`NC(=O)COC(=O)c1cc(=O)[nH]c2ccccc12` gave Lipid droplet inactive, PHOSPHO1 block inactive, CHT PAM inactive, HSF1 activator inactive, CHT inh inactive and HSF1 inh -62.5.
Screening COc1ccc2cc(C(=O)/C=C/c3cc(OC)c(O)c(OC)c3)ccc2c1 returned Lipid droplet inactive, PHOSPHO1 block inactive, CHT PAM inactive, HSF1 activator inconclusive, CHT inh inactive and HSF1 inh inactive.
CCN(CC(=O)Nc1cc(Cl)ccc1C)C(=O)Cc1sc(C)nc1-c1ccc(F)cc1 was read as CHT PAM inactive, HSF1 activator inactive, CHT inh inactive and HSF1 inh inactive.
Screening S=c1[nH]nc(-c2ccco2)n1/N=C/C(Cl)=C/c1ccccc1 returned Lipid droplet inactive, PHOSPHO1 block inactive, CHT PAM inactive, HSF1 activator 182, CHT inh inactive and HSF1 inh inactive.
For Cc1cccc(OCc2nnc(SCC(=O)Nc3cccc(C(=O)N4CCOCC4)c3)n2C)c1C the results were Lipid droplet inactive, PHOSPHO1 block inactive, CHT PAM inactive, HSF1 activator inactive, CHT inh inactive and HSF1 inh inactive.
For COc1ccc(/C=N/Nc2nnc(C)n2N)cc1OC(C)=O the results were PHOSPHO1 block inactive, CHT PAM inactive, HSF1 activator 80, CHT inh inactive and HSF1 inh inactive.
CCC12CCCN3CCC4(C(=C(C(=O)OC)C1)Nc1ccccc14)C32 (configuration not stated) was read as PHOSPHO1 block 99.4, HSF1 activator inactive and HSF1 inh inactive.
`Cc1ccc(C(=O)NNC(=O)c2cc3ccccc3cc2O)cc1` gave Lipid droplet inactive, PHOSPHO1 block inactive, CHT PAM inactive, HSF1 activator inactive, CHT inh inactive and HSF1 inh inactive.
For COc1ccc(C(=O)Cn2c(NCCCO)nc3ccccc32)cc1OC the results were PHOSPHO1 block inactive, CHT PAM inactive, HSF1 activator inactive, CHT inh inactive and HSF1 inh inactive.
`CCC(C(=O)N1CCN(C(=O)c2ccco2)CC1)n1sc2ccccc2c1=O` (configuration not stated) gave Lipid droplet inactive, PHOSPHO1 block inactive, CHT PAM inactive, HSF1 activator inactive, CHT inh inactive and HSF1 inh inactive.
O=C1C2C3C=CC(C3)C2C(=O)N1/N=C/c1cn(Cc2ccccc2)c2ccccc12 (configuration not stated) was read as Lipid droplet inactive, PHOSPHO1 block inactive, CHT PAM inactive, HSF1 activator inactive, CHT inh inactive and HSF1 inh inactive.
For COc1ccc(C2C(C#N)=C(C)NC(C)=C2C(=O)OC(C)C)c(OC)c1 (configuration not stated) the results were Lipid droplet inactive, PHOSPHO1 block inactive, CHT PAM inactive, HSF1 activator inactive, CHT inh inactive and HSF1 inh inactive.
For COc1ccc(Cn2c(SC)nc3ccccc32)cc1[N+](=O)[O-] the results were PHOSPHO1 block inactive, CHT PAM inactive, HSF1 activator inactive, CHT inh inactive and HSF1 inh -61.
Cc1cc2nc(-c3ccc(SCC(=O)Nc4ccc(S(=O)(=O)NC5CC5)cc4)nc3)[nH]c2cc1C was read as Lipid droplet inactive, PHOSPHO1 block inactive, CHT PAM inactive, HSF1 activator 54.1, CHT inh inactive and HSF1 inh inactive.
Screening O=C(Nc1ccccn1)c1ccc2ccccc2c1O returned Lipid droplet inactive, CHT PAM inactive, HSF1 activator inactive, CHT inh inactive and HSF1 inh inactive.
`Cn1c(=O)oc2cc(S(=O)(=O)N3CCCCC3)ccc21` gave Lipid droplet inactive, PHOSPHO1 block inactive, CHT PAM inactive, HSF1 activator 113.2, CHT inh inactive and HSF1 inh inactive.
Screening COC(=O)Cc1ccc(NC(=O)c2ccc(C)c(C)c2)cc1 returned PHOSPHO1 block inactive, CHT PAM inactive, HSF1 activator 71, CHT inh inactive and HSF1 inh inactive.
CC1=C([N+](=O)[O-])C(c2ccccc2Cl)NC(=O)N1 (configuration not stated) was read as Lipid droplet inactive, PHOSPHO1 block inactive, CHT PAM inactive, HSF1 activator inactive, CHT inh inactive and HSF1 inh inactive.
`Cc1[nH]c2ccc(-c3nnc(SCC(=O)c4ccc(F)cc4)o3)cc2c1C` gave PHOSPHO1 block 86.6, CHT PAM inactive, HSF1 activator inactive, CHT inh inactive and HSF1 inh -60.0.
For CC12CCC(C(=O)Nc3ccccc3Br)(C/C1=N\O)C2(C)C (configuration not stated) the results were PHOSPHO1 block inactive, CHT PAM inactive, HSF1 activator inactive, CHT inh inactive and HSF1 inh inactive.
`Cc1ccc(CC(=O)Nc2cccc(S(=O)(=O)N3CCOCC3)c2)cc1` gave Lipid droplet inactive, PHOSPHO1 block inactive, CHT PAM inactive, HSF1 activator inactive, CHT inh inactive and HSF1 inh inactive.
